Source: PubChem BioAssay
SR-BI DiI-HDL act: activators of SR-BI mediated DiI-HDL uptake, primary screen, ldlA[mSR-BI] CHO cells, DiI fluorescence; 3 h; 100 = double the neutral-control signal; activation, % at 12.5 µM; hit rate 0.096% among 320,000;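 active = mean replicate activation of at least 60% and every replicate at or above 60%; inconclusive = mean or all-replicate condition met, but not both; inactive = mean below 60% and not all replicates reaching 60%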;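 also: 0% = median plate neutral-control signal and 100% = twice that signal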
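Test system: SR-BI-overexpressing, LDLR-lacking CHO cells; Also added: labelled HDL, 10 µg/mL; Measured by: bottom-read cell fluorescence after medium removal, ex 550/em 595 nm; Timing: 3 h uptake period with compound, 37 °C; Buffer or medium: F12, 0.5% BSA, 25 mM HEPES; Doses: single compound concentration, delivered by pin transfer.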
CaV13 FRET inh: Primary screen for inhibitors of IQ motif and Ca2+-dependent inactivation inhibitor domain binding in CACNA1D, Förster resonance energy transfer in living cells, … | HEK cells, CFP/YFP FRET ICDI-IQ, plate reader, 10 min; percent FRET-ratio fall versus neutral wells | inhibition, % at 12.3 µM | hit rate 0.098% among 340,000 | AID 743397;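 active = mean replicate inhibition of at least 30% and at least 1% of replicates passing that level; inconclusive = only one of the two criteria is met; inactive = neither criterion is met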;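 also: 0% = median of the neutral control wells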
SR-BI DiI inh: inhibitors of SR-BI mediated HDL lipid uptake, primary screen, ldlA[mSR-BI] cells, fluorescence, single point; Scavenger receptor class B member 1 (Mus musculus), Q61009; ldlA[mSR-BI] CHO cells, DiI-HDL uptake fluorescence, 3 h; inhibition, % at 12.5 µM; hit rate 0.96% among 320,000; AID 488896, 2010;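 active = mean replicate inhibition of at least 70% and a set share of replicates each scoring 70 or more; inconclusive = meets just one of the two criteria; inactive = fails both criteria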;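 also: 0% = median of neutral control wells and 100% = median of positive control wells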
Target sequence (Q61009 whole entry, looked up): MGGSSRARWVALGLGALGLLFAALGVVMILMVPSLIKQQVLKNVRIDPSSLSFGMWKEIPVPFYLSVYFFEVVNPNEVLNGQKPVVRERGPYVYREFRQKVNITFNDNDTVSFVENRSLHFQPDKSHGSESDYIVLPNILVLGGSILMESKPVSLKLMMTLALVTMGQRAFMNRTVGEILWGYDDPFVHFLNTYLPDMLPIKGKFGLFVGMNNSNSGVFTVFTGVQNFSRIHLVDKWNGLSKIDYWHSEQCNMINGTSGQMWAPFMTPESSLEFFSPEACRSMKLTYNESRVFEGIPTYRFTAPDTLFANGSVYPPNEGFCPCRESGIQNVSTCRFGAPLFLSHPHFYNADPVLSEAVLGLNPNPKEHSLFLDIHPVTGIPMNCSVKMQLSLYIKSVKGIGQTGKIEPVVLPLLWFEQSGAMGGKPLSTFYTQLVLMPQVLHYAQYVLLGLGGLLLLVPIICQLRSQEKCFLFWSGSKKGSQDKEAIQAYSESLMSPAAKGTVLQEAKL
NTR1 ag: agonists of human NTR1, primary screen, imaging, U2OS cells, beta-arrestin-GFP, high content; Neurotensin receptor type 1 (Homo sapiens), P30989; NTR1-U2OS beta-arrestin-GFP spot imaging, agonist mode; activation, % at 20 µM; hit rate 0.17% among 330,000; AID 493036, 2011;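 active = activation at or above 40% of the spot to cytoplasm intensity ratio, with at least 20 cells analyzed; inconclusive = wells under 20 cells, flagged as cytotoxic or low count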;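 also: 0% = DMSO without peptide and 100% = 100 nM NTR1 peptide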
V-ATPase pH: regulators of yeast V-ATPase proton pumping, primary screen, pHLuorin cytosolic pH fluorescence; S. cerevisiae; response, % at 10 µM; hit rate 0.37% among 350,000; in the data active = response mostly above about 7.3%, no sharp cut-off; inactive = mostly below about 5.4%; also: actives read high
Vif inh: HIV Vif self-association inhibitors, primary screen, imaging, HEK293T, single point | HEK293T cells, Vif self-association by quenched fluorescence, 24 h | inhibition, % at 7.49 µM | hit rate 0.35% among 340,000; in the data active = inhibition above about 50%, passing the limit was not always enough; inconclusive = no clear call, values can overlap the other calls; inactive = below about 31%
An asterisk follows results filed as active; i = inactive; u = inconclusive; x = no result given. This is a sample that favours compounds with a hit; in the whole collection about 1.7% have one here.

SMILES	SR-BI DiI-HDL act	CaV13 FRET inh	SR-BI DiI inh	NTR1 ag	V-ATPase pH	Vif inh
NC(=O)CC(NC(=O)Cc1ccc(Br)cc1)c1ccc(N2CCC(N3CCCC3)CC2)c([N+](=O)[O-])c1 (stereo not given)	-17.6	-6.1	17.6	-2.2	-7.1	1.1
CN(/N=C/c1ccc(-c2ccc([N+](=O)[O-])cc2)o1)c1ccccc1	-16.5	-8.1	16.5	2.2	0.0	x
COc1ccccc1/C=C/C(=O)OCC(=O)NC1CCCCCCC1	-1.7	-5.9	1.7	0.2	-0.8	16.5
Cc1ccc(NCC(=O)c2ccccc2)cc1Cl	-10.8	-3.6	10.8	0.7	2.9	-6.2
COc1ccc(OC)c2c1sc(=NC(=O)c1cccc(N3C(=O)CCC3=O)c1)n2C	-77.3	-7.2	77.3*	8.2	1.4	2.0
Cc1onc(-c2ccccc2)c1C(=O)c1c[nH]c(C(=O)NCc2ccccn2)c1	-4.8	-2.0	4.8	-0.7	-4.2	-10.5
Cc1ccccc1-n1c(C)nnc1SCC(=O)N(C)C1CCS(=O)(=O)C1 (stereo not given)	7.4	-4.2	-7.4	1.9	15.3*	-9.9
Cn1nnnc1Sc1ncnc2scc(-c3ccc(Cl)cc3)c12	-8.1	-4.6	8.1	3.1	0.1	148.9*
CCOc1ccccc1CNC(=O)c1nn(C)c2c1CS(=O)(=O)c1ccccc1-2	-88.2	-7.1	88.2*	0.0	0.7	-4.4
CCCc1c(-c2cccc(Br)c2)ncn1CCc1ccccc1OC	x	-9.1	x	x	x	x
CC(=O)Oc1cc2c(cc1Cl)C(c1cccs1)CC1(CC(C)(C)NC(=S)N1)O2 (stereo not given)	-75.2	-5.4	75.2*	-0.5	-2.1	7.3
CCOc1ccc(CCNC(=O)COC(=O)/C=C/c2cccc(OC)c2)cc1OCC	-0.3	-4.6	0.3	2.1	0.3	8.3
Cc1cc(N2CCOCC2)nc(-c2ccccc2O)n1	-51.1	-3.3	51.1	-0.6	60.1*	2.7
O=C(CN1CCCc2ccccc21)N/N=C/c1ccccc1	-5.4	-3.5	5.5	-0.9	0.3	13.5
CCc1ccc(NC(=O)CCc2c(C)nn(-c3ccc(N4CCCCC4)nn3)c2C)cc1	-80.9	-10.9	80.9*	0.0	-1.2	-6.0
Cc1cc(=O)oc2c1ccc1oc(/C(=N/O)c3ccccc3)c(C)c12	515.6*	-7.8	i	16.0	-4.8	-3.6
O=C(N/N=C/c1ccc([N+](=O)[O-])o1)c1cn(-c2ccccc2)nc1-c1ccc(Cl)cc1	-111.9	-7.5	111.9*	17.2	0.4	-17.9
COc1ccc(CCNC(=O)c2cc([N+](=O)[O-])cc([N+](=O)[O-])c2)cc1OC	-72.9	-3.9	72.9*	x	-2.7	0.1
COC(=O)c1cc2c(c3c4cc(OC)ccc4n(S(=O)(=O)c4ccc(OC)cc4)c13)C(=O)N(Cc1ccco1)C2	x	-4.3	x	x	x	x
CCOc1ccc(C(=O)n2cc(C(=O)OC)c3ccccc32)cc1	-26.9	-1.5	26.9	2.5	-2.3	-2.9
COc1ccc(C)cc1NC(=O)Nc1cccc(C(=O)O)c1	11.1	-3.6	-11.1	1.2	-1.5	1.1
O=C(COC(=O)c1ccccc1)NC1CCCC1	-6.9	-3.3	6.9	2.3	263.2*	-0.5
COC(=O)c1cc(NC(=S)Nc2cc(Cl)cc(Cl)c2)cc(C(=O)OC)c1	-85.8	-2.5	85.8*	0.0	-1.4	-0.1
COc1cc2c(cc1NC(=O)Nc1cccc(C)c1)oc1ccccc12	-87.1	-3.7	87.1*	7.2	3.1	-2.7
COc1ccc(C)cc1NC(=O)c1cccc(-c2ccc(OC(C)=O)cc2)c1	-76.9	-3.0	76.9*	10.4	-0.8	-1.9
SMILES	SR-BI DiI-HDL act	CaV13 FRET inh	SR-BI DiI inh	NTR1 ag	V-ATPase pH	Vif inh
Nc1[nH]c(C(=O)c2ccccc2)c(-c2ccc(Cl)cc2)c1C(=O)c1c[nH]c2cc(F)ccc12	x	-5.5	x	x	x	x
CC(C)C(NC(=O)c1ccccc1NC(=O)C(C)(C)C)C(=O)N1CCOCC1 (stereo not given)	16.4	-5.1	-16.4	3.8	-1.0	69.1*
C/C(=N\NC(=O)c1ccncc1)c1cccc(NC(=O)c2ccc(C(C)(C)C)cc2)c1	-77.6	x	77.6*	4.5	7.7	0.1
CC(=O)OC[C@H]1O[C@H](C#Cc2ccc(C(C)(C)C)cc2)C=C[C@H]1OC(=O)Nc1ccccc1	x	-4.1	x	x	x	x
C/C(=N\NC(=O)COc1ccccc1[N+](=O)[O-])c1cccc(NC(=O)c2ccncc2)c1	-80.7	-2.6	80.7*	5.5	-5.9	-5.4
N#CC(C#N)=CC1=C2OC(c3ccccc3)=CC(c3ccccc3)=C2CCC1	-116.5	x	116.4*	5.4	0.1	-2.9
Cc1cc(C)nc(SCC(=O)OC(C)C(=O)Nc2ccccc2)n1 (stereo not given)	62.1*	-4.7	-62.1	0.7	-2.2	3.5
COc1ccc(-c2coc3c(C(=O)Nc4cccc(C(C)=O)c4)cccc23)c(C)c1	x	-10.7	x	x	x	149.9*
Cc1ccc(-c2nc3ncccc3o2)cc1NC(=O)c1ccccc1	-10.5	-4.8	10.5	0.2	-1.2	3.9
Cc1nc2ccc(C(=O)NCCc3c[nH]c4ccccc34)cn2c1N(C)C(=O)CCc1ccccc1	x	-9.5	x	x	x	54.0*
COc1cccc(-c2csc(N3CCN(C(=S)Nc4ccccc4Cl)CC3)n2)c1	-13.7	-7.4	13.7	0.1	8.3	-6.6
O=C(NCc1ccccc1)c1cc(-n2cnnc2)ccc1Cl	-7.2	-2.2	7.2	0.1	-2.3	7.9
COc1ccc(NC(=O)Nc2cc3oc4ccccc4c3cc2OC)cc1	-98.1	-4.8	98.1*	23.2	-0.8	-5.0
CCOC(=O)c1cc2nc(Nc3ccc(OC)cc3)sc2s1	-72.3	-4.0	72.3*	3.4	-3.4	-14.4
S=c1nc(Cc2ccc(Cl)cc2)[nH]c2ccccc12	6.6	-4.5	-6.6	2.2	-0.7	-9.3
CN(/C(=N\S(=O)(=O)c1ccccc1)C(F)(F)F)c1ccccc1	x	-5.4	x	-0.1	-1.5	64.2*
COc1ccccc1C(=O)N1CCC2CCN(C(=O)OC(C)(C)C)C2C1 (stereo not given)	x	-11.8	x	x	x	x
CCOc1ccc(NC(=O)CN(C)C(=O)c2cc(-c3ccc(OC)cc3)nc3ccccc23)cc1OCC	-39.9	-6.0	39.9	5.1	-4.9	-13.9
